The source made the active and inactive calls. No cut-off for these calls is given here. Non-standard residues stand in square brackets, D forms with d. Residues, ends and D or L forms follow the SMILES beside them. Ahx = NCCCCCC(=O)O
Experiments:
D1 [1] = assay: Induction of mouse D1 cell maturation assessed as CD54 expression at 5 to 10 uM after 48 hrs by flow cytometry in presence of 10 ug/ml LPS inhibitor polymyxin B; assay type: functional, cell-based
Summary of the method: (§1)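 D1 cells (2×10^5 ml⁻¹, 48 h preculture) were treated 48 h with inducers in fresh medium. Assays were also run with polymyxin B present to exclude LPS-driven activation, and LPS at 10 µg ml⁻¹ was the reference stimulus. Cells were harvested in PBS/EDTA and surface maturation markers were measured by flow cytometry.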

D1 [2] = assay: Induction of mouse D1 cell maturation assessed as CD80 expression at 5 to 10 uM after 48 hrs by flow cytometry in presence of 10 ug/ml LPS inhibitor polymyxin B; assay type: functional, cell-based; summary of the method: as §1
[3] = biological target: T1, Tumor necrosis factor receptor superfamily member 5 (Homo sapiens, UniProt P25942); assay: Inhibition of recombinant human CD40L:mouse CD8 tail binding to human CD40 by surface plasmon resonance method
T1 sequence (P25942 whole entry): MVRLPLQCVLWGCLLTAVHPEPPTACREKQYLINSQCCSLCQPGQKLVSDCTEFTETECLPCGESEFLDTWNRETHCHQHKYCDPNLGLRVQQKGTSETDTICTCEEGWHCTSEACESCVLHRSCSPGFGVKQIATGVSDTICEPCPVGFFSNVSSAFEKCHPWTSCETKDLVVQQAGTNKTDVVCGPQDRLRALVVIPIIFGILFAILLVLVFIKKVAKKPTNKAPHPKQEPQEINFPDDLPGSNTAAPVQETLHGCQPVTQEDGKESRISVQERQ
Summary of the method: (§2)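 hCD40:mIg was captured on an anti-mouse Ig chip. A fixed amount of soluble hCD40L:CD8 was premixed with increasing ligand concentrations, and the mixtures were injected at 25 °C in HBS-EP, 30 µl min⁻¹, 5 min association and 5 min dissociation. Regeneration was 50 mM HCl. Inhibition of CD40L binding was taken from reference-subtracted sensorgrams.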

BL-41 [4] = assay: Induction of apoptosis in CD40-positive human BL41 cells assessed as decrease in reduction in DiOC6 dye uptake after DAPI staining by epifluorescence microscopy; assay type: functional, cell-based
D1 [5] = assay: Induction of mouse D1 cell maturation assessed as CD86 expression at 5 to 10 uM after 48 hrs by flow cytometry in presence of 10 ug/ml LPS inhibitor polymyxin B; assay type: functional, cell-based; summary of the method: as §1
BL-41 [6] = assay: Induction of apoptosis in CD40-positive human BL41 cells assessed as decrease in mitochondrial membrane potential after 16 hrs by mean fluorescence intensity; assay type: functional, cell-based
Summary of the method: (§3)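 BL41 Burkitt lymphoma cells in RPMI 1640 with 10% FBS were seeded at 5×10^5 ml⁻¹ and exposed to inducers at 37 °C (16 h). Apoptosis was read by flow cytometry, either as loss of DiOC₆(3) uptake (Δψm) or as annexin V–FITC/PI co-staining. Specific apoptosis % = (treated − control)×100/(100 − control). Values are means of three independent experiments.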

BL-41 [7] = assay: Induction of apoptosis in CD40-positive human BL41 cells assessed as level of CD40 expression by mean fluorescence intensity; assay type: functional, cell-based
BL-41 [8] = assay: Induction of apoptosis in CD40-positive human BL41 cells assessed as detection of phosphatidylserine expression using annexin V-FITC and propidium iodine staining by flow cytometry; assay type: functional, cell-based; summary of the method: as §3
[9] = biological target: T1, Tumor necrosis factor receptor superfamily member 5; assay: Inhibition of recombinant human CD40L:mouse CD8 tail binding to human CD40 at 10 uM by surface plasmon resonance method; summary of the method: as §2

Structure (SMILES): C[C@@H](NC(=O)[C@H](CCCCNC(=O)CCCCCNC(=O)[C@H](Cc1ccc(O)cc1)NC(=O)[C@H](Cc1ccc(O)cc1)NC(=O)CNC(=O)[C@@H](N)CCCCN)NC(=O)[C@@H](C)NC(=O)[C@H](CCCCNC(=O)CCCCCNC(=O)[C@H](Cc1ccc(O)cc1)NC(=O)[C@H](Cc1ccc(O)cc1)NC(=O)CNC(=O)[C@@H](N)CCCCN)NC(=O)[C@@H](C)NC(=O)[C@@H](N)CCCCNC(=O)CCCCCNC(=O)[C@H](Cc1ccc(O)cc1)NC(=O)[C@H](Cc1ccc(O)cc1)NC(=O)CNC(=O)[C@@H](N)CCCCN)C(=O)O
- Activity (D1 [1]): inactive
- Activity (D1 [2]): inactive
- inhibition [3]: inactive
- Activity (BL-41 [4]): inactive
- Activity (D1 [5]): inactive
- Activity (BL-41 [6]): inactive
- Activity (BL-41 [7]): inactive
- Activity (BL-41 [8]): inactive

Structure (SMILES): NCCCC[C@H](N)C(=O)NCC(=O)N[C@@H](Cc1ccc(O)cc1)C(=O)N[C@@H](Cc1ccc(O)cc1)C(=O)NCCCCCC(=O)O (H-KGYY[Ahx]-OH)
- Activity (D1 [1]): inactive
- Activity (D1 [2]): inactive
- inhibition [3]: inactive
- Activity (BL-41 [4]): inactive
- Activity (D1 [5]): inactive
- Activity (BL-41 [6]): inactive
- Activity (BL-41 [7]): inactive
- Activity (BL-41 [8]): inactive

Structure (SMILES): NCCCC[C@H](N)C(=O)NCC(=O)N[C@@H](Cc1ccc(O)cc1)C(=O)N[C@@H](Cc1ccc(O)cc1)C(=O)NCCCCCC(=O)NCCCOCC(COCCCNC(=O)CCCCCNC(=O)[C@H](Cc1ccc(O)cc1)NC(=O)[C@H](Cc1ccc(O)cc1)NC(=O)CNC(=O)[C@@H](N)CCCCN)(COCCCNC(=O)CCCCCNC(=O)[C@H](Cc1ccc(O)cc1)NC(=O)[C@H](Cc1ccc(O)cc1)NC(=O)CNC(=O)[C@@H](N)CCCCN)NC(=O)CCC(N)=O
- IC50 [3]: > 10 µM
- Activity (BL-41 [4]): inactive
- Activity (BL-41 [6]): inactive
- Activity (BL-41 [7]): inactive
- Activity (BL-41 [8]): inactive
- inhibition [9]: 20%

— ChEMBL document CHEMBL1240299, “C3-symmetric peptide scaffolds are functional mimetics of trimeric CD40L” (Nat Chem Biol, 2005)
